A selection: hits, their analogues and other compounds. The true share with any hit is near 3.7%.
MC4R antag cAMP: antagonists of human melanocortin 4 receptor (MC4R); MC4R-expressing cells, MTII-stimulated cAMP, LANCE TR-FRET; inhibition, % at 6.5 µM; 360,000 compounds, 0.48% hits; AID 540295;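 active = inhibition above its plate's cutoff, the mean of tested wells on that plate plus 3 SD, cut at about 29% in these data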;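 note: 0% = Melanotan II alone and 100% = Melanotan II plus saturating MCL0020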
Target sequence (P32245 whole entry, looked up): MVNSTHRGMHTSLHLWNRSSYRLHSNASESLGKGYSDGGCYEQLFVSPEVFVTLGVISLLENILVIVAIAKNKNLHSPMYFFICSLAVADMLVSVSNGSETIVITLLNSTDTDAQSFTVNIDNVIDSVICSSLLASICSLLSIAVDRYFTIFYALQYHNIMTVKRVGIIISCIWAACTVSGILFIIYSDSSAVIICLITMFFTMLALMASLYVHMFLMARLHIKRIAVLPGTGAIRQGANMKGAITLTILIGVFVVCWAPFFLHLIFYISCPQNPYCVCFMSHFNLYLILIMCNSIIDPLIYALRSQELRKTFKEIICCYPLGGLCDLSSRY
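Material: U2OS-MC4R stable cell line | Reagent: Melanotan II challenge after compound preincubation | Doses: One concentration, 6.5 µM nominal | Incubation: 30-min compound preincubation, 1-h Melanotan II challenge, 1-h detection, room temperature | Signal: TR-FRET cAMP assay | Replicates: One well per compound, no replicates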
Granule exo inh: blocks lytic granule exocytosis; AID 651702; TALL-104 LAMP-1 surface exposure, flow cytometry; cells stimulated with thapsigargin and PMA; inhibition, % at 10 µM; 360,000 compounds, 0.66% hits;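 active = inhibition above about 55%, limit read from the data; inconclusive = no clear call, values can overlap the other calls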
Myeloid diff MLP: compounds promoting myeloid differentiation | calls only at 10 µM | ER-HoxA9 myeloid progenitors, lysozyme-GFP differentiation, flow cytometry | 360,000 compounds, 1% hits | AID 624256;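 active = normalized GFP-positive differentiation at or above the plate's own cutoff, the solvent-only control mean plus 3 SD; inconclusive = no clear call, values can overlap the other calls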;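 note: cells exposed to compound for four days before flow analysis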
EBI2 antag: blocks human EBI2 receptor beta-arrestin signaling; P32249; EBI2 beta-arrestin recruitment, luminescence, 7a,25-OHC stimulated; inhibition, % at 5 µM; 360,000 compounds, 0.81% hits; in the data active = inhibition above about 38%;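 note: enzyme fragment complementation signal reports receptor beta-arrestin coupling in cells; 0% = agonist plus DMSO wells and 100% = wells without agonist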
Target sequence (P32249 whole entry, looked up, the tested form may be a part): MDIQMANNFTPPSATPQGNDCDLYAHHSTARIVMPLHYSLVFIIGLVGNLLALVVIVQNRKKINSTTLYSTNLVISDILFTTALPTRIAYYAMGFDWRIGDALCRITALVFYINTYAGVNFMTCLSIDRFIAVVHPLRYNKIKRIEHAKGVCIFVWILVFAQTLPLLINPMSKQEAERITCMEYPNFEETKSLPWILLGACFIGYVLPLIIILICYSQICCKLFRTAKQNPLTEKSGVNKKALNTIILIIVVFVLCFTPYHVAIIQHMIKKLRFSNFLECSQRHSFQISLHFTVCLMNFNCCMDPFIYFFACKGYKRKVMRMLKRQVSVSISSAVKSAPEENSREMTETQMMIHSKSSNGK
MC4R barr agon: agonists of human melanocortin 4 receptor (MC4R) beta-arrestin | P32245 | U2OS MC4R beta-arrestin complementation, luminescence; percent of melanotan II response, DMSO zero | activation, % at 8.9 µM | 360,000 compounds, 0.98% hits | AID 540308;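 active = activation above a per-plate cutoff, the mean activation of sample wells on that plate plus 3 SD, cut at about 8% in these data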
An asterisk follows results filed as active; i = inactive; ? = inconclusive; nt = no result shown; + = active, no number.

SMILES | MC4R antag cAMP | Granule exo inh | Myeloid diff MLP | EBI2 antag | MC4R barr agon
Cc1cc(Br)c2c(c1)/C(=C/C(=O)c1cccs1)C(=O)N2 | -1.6 | -1.2 | ? | 33.7 | 6.2
O=C(NCc1ccncc1)[C@@H]1CCCN1C(=O)[C@H]1CCCN1C(=O)c1cccc(Cl)c1 | nt | -4.1 | i | -3.2 | nt
O=C(/C=C/c1ccc(F)cc1)NC(=S)N1CCN(c2ccccn2)CC1 | 1.6 | 0.3 | i | 16.6 | -0.4
Cc1ccc2c(c1)C(=C(C#N)C#N)C(=O)N2CCN1CCCCC1 | -3.4 | 56.3* | i | 10.8 | -3.1
O=C(COc1ccc(Cl)cc1)Nc1ccccc1C(=O)NCc1ccco1 | -5.0 | -3.0 | i | 9.4 | 5.7
Cc1cc(NC(=O)CSc2nnc(Cc3cccn3C)n2CCc2ccccc2)no1 | -1.5 | 2.1 | i | 2.1 | -0.5
CCOC(=O)C1(CCOc2ccccc2)CCN(Cc2ccncc2)CC1 | -0.8 | -0.8 | nt | 5.6 | -1.8
CCOC(=O)c1nc(C)sc1-c1ccnn1S(=O)(=O)c1ccc(C)cc1 | 3.4 | -4.1 | i | 14.9 | -0.9
CC1=C(C(N)=O)C(c2ccccc2[N+](=O)[O-])n2ncnc2N1 (stereo not drawn) | -12.3 | 11.2 | i | -2.3 | 1.5
COc1ccc(-c2nc(CS(=O)CC(=O)NC3CCCC(C)C3C)c(C)o2)cc1OC (stereo not drawn) | 2.7 | 3.4 | + | 12.6 | -2.8
COC(=O)C1C2CC3c4[nH]c5cc(OC)ccc5c4CCN3CC2CC(OC2CCCCO2)C1OC (stereo not drawn) | 11.8 | -1.4 | + | -6.9 | 1.8
CC(=O)N1CCN(CC(O)COc2ccc(S(=O)(=O)N3CCOCC3)cc2)CC1 (stereo not drawn) | 4.0 | 2.3 | i | -15.8 | -1.0
O=C(Nc1ccc(S(=O)(=O)N2CCOCC2)cc1)c1cc(-c2cc(Cl)ccc2O)n[nH]1 | -13.4 | 6.4 | i | 17.5 | 9.1*
Cc1ccccc1NC(=S)N1CCN(Cc2ccc3c(c2)OCO3)CC1 | 10.3 | -1.8 | i | -0.5 | -2.4
CCOC(=O)c1c(NC(=O)c2c(-c3ccccc3)noc2C)sc(C)c1-c1ccccc1 | 3.8 | 0.5 | + | 10.4 | -1.4
CCOc1ccc(C=NNC(=O)c2ccc(-n3cnnn3)cc2)cc1 | -2.0 | -0.1 | i | -0.1 | 0.1
O=S(=O)(NNc1nccc(C(F)(F)F)n1)c1cccc(Cl)c1Cl | 17.9 | 82.9* | i | -2.1 | -2.5
Cc1nn(Cc2ccc(C(=O)NN)cc2)c(C)c1Cl | -1.6 | -3.4 | i | 3.2 | -1.1
CCCn1cc(S(=O)(=O)c2ccc(F)cc2)c(=O)c2cc(OCC)ccc21 | 13.5 | 3.6 | + | 2.8 | 0.5
COc1ccccc1N1CCN(c2cc(=O)n(Cc3ccc(F)cc3)c(=O)[nH]2)CC1 | -29.4 | 10.8 | + | 1.2 | -0.9
Cc1ccc(-n2c(-c3ccc(Cl)cc3)n[nH]c2=S)c(C)c1 | 7.9 | 4.1 | + | -7.9 | -1.1
COc1ccc(OCC(=O)N2c3ccccc3CC2C)c([N+](=O)[O-])c1 (stereo not drawn) | 14.6 | -3.0 | i | 1.8 | 0.7
CCN(c1ccccc1)S(=O)(=O)c1cc(NC(=O)CN2CCN(C)CC2)ccc1Cl | 2.5 | -12.3 | i | -3.4 | -2.0
Cc1cc(F)ccc1-c1cc(C(=O)NCc2ccco2)[nH]n1 | 7.0 | 10.5 | i | -1.2 | -2.3
CCCN(C)C[C@@H]1Oc2ncc(Br)cc2C(=O)N([C@@H](C)CO)C[C@H]1C | 0.8 | 7.3 | i | -7.2 | -0.9
SMILES | MC4R antag cAMP | Granule exo inh | Myeloid diff MLP | EBI2 antag | MC4R barr agon
Oc1ccc(Cl)cc1CNc1ccc(Br)cn1 | 5.0 | -0.5 | i | 41.3* | 6.3
CCOC(=O)c1ccccc1Nc1cn(C(C)=O)c2ccccc12 | -21.0 | 3.3 | + | -14.7 | 1.6
COC(=O)[C@H]1[C@H]2C[C@@H]3c4[nH]c5cc(OC)ccc5c4CCN3C[C@H]2C[C@@H](OC(=O)c2cc(OC)c(OC)c(OC)c2)[C@@H]1OC | 6.7 | 4.5 | i | -3.6 | 1.7
Cc1cc(C)c2cc(C#N)c(N3CCCN(C(=O)c4cnccn4)CC3)nc2c1 | -1.9 | 31.8 | + | 2.9 | -0.5
Oc1c(C=C2N=c3ccccc3=N2)sc(=S)n1-c1ccc2ccccc2c1 | 7.1 | 59.0* | i | 9.7 | 0.6
Cc1cn(CC(=O)NCCc2c[nH]c3ccccc23)c(=O)[nH]c1=O | 7.0 | -3.5 | i | -3.8 | -0.2
O=C(Nc1ccc2nsnc2c1)c1cccs1 | -14.6 | -5.6 | i | -2.5 | -1.0
COc1cccc(C(O)c2nc(-c3ccccc3OC)cs2)c1 (stereo not drawn) | -4.5 | 7.5 | i | -10.6 | 0.3
Cc1cc(/C=C2/C(=N)N3C(c4ccccc4)=CSC3=NC2=O)c(C)n1-c1ccc(Cl)cc1 | -6.0 | 60.5* | i | 0.9 | 1.6
CC(C)Oc1ccccc1OCCN(C)C | 15.1 | 0.5 | i | -9.0 | 1.4
Cc1c(-c2ccc(OCc3ccccc3)cc2)nc2ccccc2c1C(=O)O | 2.5 | -0.4 | + | -3.8 | -2.1
CN(CCOc1ccc(Cl)cc1)C(=O)c1cccc(S(=O)(=O)N2CCN(c3ccc(F)cc3)CC2)c1 | 16.4 | 19.3 | ? | 56.1* | -0.8
COCCCn1c(SCCc2ccccc2)nc2cc(OC)c(OC)cc2c1=N | 14.2 | 59.9* | i | 43.2 | 9.4*
CC1=N/C(=C\c2ccc(OC(C)C)cc2)C(=O)N1c1ccc(C(=O)O)cc1 | -1.6 | -9.7 | + | -16.3 | 4.1
CC(C(=O)OCC(=O)Nc1ccccc1OC(F)F)N1C(=O)C2CC=CCC2C1=O (stereo not drawn) | 7.1 | -2.4 | i | -7.5 | -1.1
COc1ccc(-c2sc3ccc(OC)cc3c2-c2ccc(OCCN3CCOCC3)cc2)cc1 | 6.0 | 4.9 | i | 52.2* | 0.6
COc1ccc(-c2[nH]ncc2N=Nc2ccccc2)cc1 | -0.1 | 1.2 | i | 16.1 | -1.6
Cc1ccc(S(=O)(=O)NC2CCC(C(=O)O)CC2)cc1 (stereo not drawn) | 6.2 | 0.3 | + | -3.2 | 2.9
COc1ccc(C)c2sc(N(CCN(C)C)C(=O)/C=C/c3cccs3)nc12 | -2.1 | 41.2 | i | -9.2 | 28.9*
COc1ccc(NC(=O)/C(Cl)=C(/Cl)S(=O)Cc2ccccc2)cn1 (stereo not drawn) | 26.3 | 39.0 | ? | 78.8* | -1.9
O=C(CNS(=O)(=O)c1ccccc1)OCC(=O)c1c[nH]c2ccccc12 | 5.6 | -0.8 | + | 1.3 | -1.0
O=C1N[C@H]2CC=C[C@H]2N(Cc2cccs2)c2ccccc21 | 3.0 | -2.4 | i | -6.1 | 0.1
CCOC(=O)[C@@H](NC(=O)CC[C@H]1O[C@@H](n2cc(C)c(=O)[nH]c2=O)C[C@@H]1O)C(C)C | -0.2 | 1.6 | i | -10.4 | -0.6
COc1ccc(CNC(=O)Nc2nnc([C@@H]3C[C@H](O)[C@@H](CO)O3)s2)cc1 | 2.3 | -2.5 | i | -4.1 | -0.6
CC1(C)N=C(N)N=C(N)N1c1ccc(F)cc1F | 1.2 | -0.4 | + | 3.1 | -1.2
O=S(=O)(Nc1nc2ccccc2nc1N1CCN(CCO)CC1)c1cc(F)ccc1F | 13.1 | -10.5 | i | 0.3 | -2.0
